≈ marks a conversion by molar mass, not a printed value. Calls of active or inactive are those of the source. The rule behind the calls is not given here.
Experiments:
[1] = Selectivity index, ratio of TC50 for human HepG2(2.2.15) cells to IC50 for HBV infected in human HepG2(2.2.15) cells assessed as inhibition of e antigen secretion
Method in brief: (§1)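 Selectivity index computed as TC50 (MTS, HepG2 2.2.15, 3 days) divided by IC50 for HBsAg, HBeAg or virion DNA inhibition in the same cell line.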

Hepatitis B virus [2] = assay: Antiviral activity against HBV infected in human HepG2(2.2.15) cells assessed as inhibition of e antigen secretion by EIA; assay type: functional, organism-based
Method in brief: (§2)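 HepG2 2.2.15 cells (HepG2 stably carrying a head-to-tail HBV DNA dimer; MEM, 10% FBS, 37 °C, 5% CO2) treated with compound for 3 days; conditioned medium assayed for secreted HBsAg and HBeAg by enzyme immunoassay; mean and SD, n = 3; IC50 taken as 50% inhibitory concentration.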

[3] = Selectivity index, ratio of TC50 for human HepG2(2.2.15) cells to IC50 for HBV infected in human HepG2(2.2.15) cells assessed as inhibition of surface antigen secretion; method in brief: as §1
[4] = Cytotoxicity against human HepG2(2.2.15) cells; assay type: cell-based; details: read-out: TC50 (the source's name)
Method in brief: (§3)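 Cytotoxicity by MTS: HepG2 2.2.15 cells seeded at 4×10^4 cells/ml for 24 h, exposed to serial dilutions 2.5–160 µg/ml for 3 days; four replicates, viability expressed relative to untreated control; TC50 as 50% cytotoxic concentration.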

Hepatitis B virus [5] = assay: Antiviral activity against HBV infected in human HepG2(2.2.15) cells assessed as inhibition of viral DNA replication; assay type: functional, organism-based
Method in brief: (§4)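 Secreted virion DNA from HepG2 2.2.15 cells after 3 days of compound treatment; HBV DNA isolated from conditioned medium and quantified by SYBR Green real-time PCR (45 cycles, 95 °C 15 s / 58 °C 1 min); mean and SD, n = 3; IC50 as 50% inhibitory concentration.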

Hepatitis B virus [6] = assay: Antiviral activity against HBV infected in human HepG2(2.2.15) cells assessed as inhibition of surface antigen secretion by EIA; assay type: functional, organism-based; method in brief: as §2
[7] = Selectivity index, ratio of TC50 for human HepG2(2.2.15) cells to IC50 for HBV infected in human HepG2(2.2.15) cells assessed as inhibition of viral DNA replication; method in brief: as §1
Hepatitis B virus [8] = assay: Inhibition of NF-kappaB promoter activity in HBV infected in human HuH7 cells transfected with pNF-kappaB-Luc at 10 ug/ml after 24 hrs by luciferase reporter gene assay; assay type: functional, organism-based; details: Huh-7
Method in brief: (§5)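 Huh7 in 24-well plates transfected with pAP1-, pAP2-, pNF-κB- or pISRE-Luc plus pRL-SV40 for 24 h, then treated ± 10 µg/ml; dual-luciferase read-out normalized to Renilla; mean and SD, n = 3.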

Hepatitis B virus [9] = assay: Antiviral activity against HBV transfected in human HuH7 cells assessed as reduction in major S/preS RNA level at 1 to 10 ug/ml after 2 days by Northern blot analysis; assay type: functional, organism-based; details: Huh-7
Method in brief: (§6)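 pHBV1.2-transfected Huh7 (cotransfected pCMV-β for efficiency) treated 1, 5, 10 µg/ml for 2 days; 5 µg total RNA on 1.0% agarose, Northern blot with whole HBV genome probe; GAPDH RNA loading control, β-gal for transfection efficiency.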

Hepatitis B virus [10] = assay: Antiviral activity against HBV infected in human HepG2(2.2.15) cells assessed as inhibition of surface antigen secretion after 3 days by EIA; assay type: functional, organism-based; method in brief: as §2
Hepatitis B virus [11] = assay: Reduction of preS promoter activity in HBV infected in human HuH7 cells transfected with pPreS-Luc at 10 ug/ml after 24 hrs by luciferase reporter gene assay; assay type: functional, organism-based; details: Huh-7
Method in brief: (§7)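 Huh7 seeded in 24-well plates 24 h, cotransfected with viral promoter-luciferase construct (Core, S, preS or X; 1 µg/well) plus pHBV1.2 and pRL-SV40 (0.02 µg/well) in serum-free DMEM 24 h; then 2% FBS medium ± 10 µg/ml; firefly normalized to Renilla; n = 3.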

Hepatitis B virus [12] = assay: Reduction of S promoter activity in HBV infected in human HuH7 cells transfected with pS-Luc at 10 ug/ml after 24 hrs by luciferase reporter gene assay; assay type: functional, organism-based; details: Huh-7; method in brief: as §7
Hepatitis B virus [13] = assay: Antiviral activity against HBV transfected in human HuH7 cells assessed as reduction in SHBsAg protein expression at 1 to 10 ug/ml after 2 days by immunoblot analysis relative to vehicle-treated control; assay type: functional, organism-based; details: Huh-7
Method in brief: (§8)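 Huh7 transfected with pHBV1.2 (Lipofectamine 2000, 2 days), then treated 1, 5, 10 µg/ml for 2 days; whole-cell RIPA lysates, 25 µg protein per lane SDS-PAGE, PVDF immunoblot for LHBsAg, SHBsAg, HBcAg with ECL detection; α-tubulin loading control; compared with vehicle.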

[14] = Cytotoxicity against HBV-transfected human HuH7 cells up to 160 ug/ml after 3 days by MTS assay; assay type: cell-based; details: huh-7, 72 h
Method in brief: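 Huh7 cells (DMEM, 10% FBS) transfected with HBV plasmid, seeded at 4×10^4 cells/ml for 24 h, treated with 2.5–160 µg/ml serial dilutions for 3 days; viability by MTS read-out, four replicates, relative to untreated control.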

Hepatitis B virus [15] = assay: Antiviral activity against HBV transfected in human HuH7 cells assessed as reduction in precore/pregenomic RNA level at 1 to 10 ug/ml after 2 days by Northern blot analysis; assay type: functional, organism-based; details: Huh-7; method in brief: as §6
Hepatitis B virus [16] = assay: Upregulation of AP-1 promoter activity in HBV infected in human HuH7 cells transfected with pAP1-Luc at 10 ug/ml after 24 hrs by luciferase reporter gene assay; assay type: functional, organism-based; details: Huh-7; method in brief: as §5
Hepatitis B virus [17] = assay: Antiviral activity against HBV infected in human HepG2(2.2.15) cells assessed as inhibition of e antigen secretion after 3 days by EIA; assay type: functional, organism-based; method in brief: as §2
Huh-7 [18] = assay: Reduction of phosphorylated p65 NF-kappaB level in human HuH7 cells transfected with pHBV1.2 at 1 to 10 ug/ml after 2 days by Western blotting analysis; assay type: functional, cell-based
Method in brief: (§9)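 Huh7 transfected with pHBV1.2 for 2 days, treated 1, 5, 10 µg/ml for 2 further days; nuclear and cytoplasmic fractions by NE-PER; 25 µg protein immunoblotted for p65, p50, phospho-p65 (nuclear, PCNA control) and IκBα (cytoplasmic); three experiments.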

Hepatitis B virus [19] = assay: Antiviral activity against HBV transfected in human HuH7 cells assessed as reduction in viral DNA replication after 2 days by Southern blot analysis; assay type: functional, organism-based; details: Huh-7
Method in brief: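 Intracellular encapsidated HBV DNA from core particles of pHBV1.2-transfected Huh7 cells treated 2 days; 1.0% agarose, Southern blot with DIG-labeled full-length HBV probe; lamivudine-treated cells as comparison.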

Hepatitis B virus [20] = assay: Inhibition of Core promoter activity in HBV infected in human HuH7 cells transfected with pCore-Luc at 10 ug/ml after 24 hrs by luciferase reporter gene assay; assay type: functional, organism-based; details: Huh-7; method in brief: as §7
Hepatitis B virus [21] = assay: Inhibition of AP-2 promoter activity in HBV infected in human HuH7 cells transfected with pAP2-Luc at 10 ug/ml after 24 hrs by luciferase reporter gene assay; assay type: functional, organism-based; details: Huh-7; method in brief: as §5
Huh-7 [22] = assay: Antiviral activity against HBV infected in human HuH7 cells transfected with pHBV1.2/p65 expression plasmid at 10 ug/ml after 2 days by RT-PCR analysis; assay type: functional, cell-based
Method in brief: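 Huh7 cells cotransfected with pHBV1.2 plus 0.5 or 2.5 µg pCMV-p65 (or empty vector) for 2 days, then exposed to 10 µg/ml for 2 more days; secreted viral particle DNA quantified by real-time PCR; n = 3.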

Hepatitis B virus [23] = assay: Inhibition of ISRE promoter activity in HBV infected in human HuH7 cells transfected with pISRE-Luc at 10 ug/ml after 24 hrs by luciferase reporter gene assay; assay type: functional, organism-based; details: Huh-7; method in brief: as §5
[24] = Cytotoxicity against human HepG2(2.2.15) cells at >20 ug/ml after 3 days by MTS assay; assay type: cell-based; details: hepg2 2.2.15, 72 h; method in brief: as §3
[25] = Upregulation of cytoplasmic IkappaBalpha level in human HuH7 cells transfected with pHBV1.2 at 1 to 10 ug/ml after 2 days by Western blotting analysis; assay type: functional, cell-based; details: Huh-7; method in brief: as §9
Huh-7 [26] = assay: Reduction in NF-kappaB binding to consensus DNA-binding sequence in human HuH7 cells transfected with pHBV1.2 by ESMA analysis; assay type: functional, cell-based
Hepatitis B virus [27] = assay: Antiviral activity against HBV transfected in human HuH7 cells assessed as reduction in LHBsAg protein expression at 1 to 10 ug/ml after 2 days by immunoblot analysis relative to vehicle-treated control; assay type: functional, organism-based; details: Huh-7; method in brief: as §8
Huh-7 [28] = assay: Inhibition of nuclear p65/p50 NF-kappaB protein expression in human HuH7 cells transfected with pHBV1.2 at 1 to 10 ug/ml after 2 days by Western blotting analysis; assay type: functional, cell-based; method in brief: as §9
Hepatitis B virus [29] = assay: Antiviral activity against HBV transfected in human HuH7 cells assessed as reduction in HBcAg protein expression at 1 to 10 ug/ml after 2 days by immunoblot analysis relative to vehicle-treated control; assay type: functional, organism-based; details: Huh-7; method in brief: as §8
Hepatitis B virus [30] = assay: Antiviral activity against HBV infected in human HepG2(2.2.15) cells assessed as inhibition of viral DNA replication by RT-PCR analysis; assay type: functional, organism-based; method in brief: as §4

CCc1ccc(C(=O)N[C@]2(C)CCC[C@@]3(C)[C@@H]4CC[C@@]5(C)C[C@]4(CC[C@@H]32)CC5=O)cc1
Selectivity Index [1]: 2.87
IC50 (Hepatitis B virus [2]): 7.38 µg/mL (≈ 17.5 µM)
Selectivity Index [3]: 3.8
CC50 [4]: 21.2 µg/mL (≈ 50.3 µM)
IC50 (Hepatitis B virus [5]): 11.2 µg/mL (≈ 26.6 µM)
IC50 (Hepatitis B virus [6]): 5.57 µg/mL (≈ 13.2 µM)
Selectivity Index [7]: 1.89

CCC(=O)N[C@]1(C)CCC[C@@]2(C)[C@@H]3CC[C@@]4(C)C[C@]3(CC[C@@H]21)CC4=O
Selectivity Index [3]: 2.7
CC50 [4]: 87.5 µg/mL (≈ 253 µM)
IC50 (Hepatitis B virus [6]): 32.5 µg/mL (≈ 93.9 µM)

C[C@@]12CC[C@@H]3[C@@](CC[C@H]4[C@@]3(C)CCC[C@@]4(C)NC(=O)c3ccc(C#N)cc3)(CC1=O)C2
Selectivity Index [3]: 1.28
CC50 [4]: 10.8 µg/mL (≈ 25.8 µM)
IC50 (Hepatitis B virus [6]): 8.45 µg/mL (≈ 20.2 µM)

C[C@@]12CC[C@@H]3[C@@](CC[C@H]4[C@@]3(C)CCC[C@@]4(C)NC(=O)c3ccc(F)cc3)(CC1=O)C2
Selectivity Index [1]: 1.54
IC50 (Hepatitis B virus [2]): 12.8 µg/mL (≈ 31.1 µM)
Selectivity Index [3]: 4.73
CC50 [4]: 19.7 µg/mL (≈ 48 µM)
IC50 (Hepatitis B virus [5]): 7.44 µg/mL (≈ 18.1 µM)
IC50 (Hepatitis B virus [6]): 4.17 µg/mL (≈ 10.1 µM)
Selectivity Index [7]: 2.65

CCCC(=O)N[C@]1(C)CCC[C@@]2(C)[C@@H]3CC[C@@]4(C)C[C@]3(CC[C@@H]21)CC4=O
inhibition (Hepatitis B virus [8]): Active
Selectivity Index [1]: 5.89
IC50 (Hepatitis B virus [2]): 11.2 µg/mL (≈ 31 µM)
Activity (Hepatitis B virus [9]): Active
inhibition (Hepatitis B virus [10]): Dose-dependent effect
Activity (Hepatitis B virus [11]): Active
Activity (Hepatitis B virus [12]): Active
Selectivity Index [3]: 6.34
CC50 [4]: 65.7 µg/mL (≈ 183 µM)
Activity (Hepatitis B virus [13]): Active
Activity [14]: Non-toxic
Activity (Hepatitis B virus [15]): Active
Activity (Hepatitis B virus [16]): Active
inhibition (Hepatitis B virus [17]): Dose-dependent effect
Activity (Huh-7 [18]): Active
IC50 (Hepatitis B virus [5]): 5.76 µg/mL (≈ 16 µM)
Activity (Hepatitis B virus [19]): Dose-dependent effect
IC50 (Hepatitis B virus [6]): 10.4 µg/mL (≈ 28.8 µM)
inhibition (Hepatitis B virus [20]): inactive
inhibition (Hepatitis B virus [21]): inactive
Activity (Huh-7 [22]): inactive
inhibition (Hepatitis B virus [23]): inactive
Activity [24]: Toxic
Activity [25]: Active
Activity (Huh-7 [26]): Dose-dependent effect
Selectivity Index [7]: 11.41
Activity (Hepatitis B virus [27]): Active
inhibition (Huh-7 [28]): Active
Activity (Hepatitis B virus [29]): Active
inhibition (Hepatitis B virus [30]): Dose-dependent effect

C[C@@]12CC[C@@H]3[C@@](CC[C@H]4[C@@]3(C)CCC[C@@]4(C)NC(=O)c3ccccc3)(CC1=O)C2
Selectivity Index [3]: 1.36
CC50 [4]: 48.5 µg/mL (≈ 123 µM)
IC50 (Hepatitis B virus [6]): 35.6 µg/mL (≈ 90.6 µM)
